Source: ChEMBL document CHEMBL5260824, “9-Deazapurines as Broad-Spectrum Inhibitors of the ABC Transport Proteins P-Glycoprotein, Multidrug Resistance-Associated Protein 1, and Breast Cancer Resistance Protein” (J Med Chem, 2017)

Legend:
[1] = target: T1, Multidrug resistance-associated protein 1 (Homo sapiens, UniProt P33527); assay: Inhibition of MRP1 (unknown origin)
[2] = target: T2, ATP-dependent translocase ABCB1 (Homo sapiens, UniProt P08183); assay: Inhibition of P-gp (unknown origin)
[3] = target: T2, ATP-dependent translocase ABCB1; assay: Inhibition of P-gp (unknown origin) incubated for 30 mins by calcein AM analysis
Summary of the method: (§1)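 A2780/ADR cells (doxorubicin-selected, P-gp overexpressing), about 30,000 per well in Krebs-HEPES buffer pH 7.4, incubated 30 min at 37 °C with compound (100 nM–100 µM added solutions). Calcein AM (3.125 µM solution added) then fluorescence read every 60 s at 37 °C, ex 485/em 520 nm; slope over minutes 5–30 plotted vs log concentration. Cyclosporine A 10 µM = 100% inhibition, buffer = 0%.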

[4] = target: T1, Multidrug resistance-associated protein 1; assay: Inhibition of MRP1 in human NCI-H69AR cells incubated for 180 mins in presence of daunorubicin by flow cytometry analysis; assay type: cell-based
Summary of the method: (§2)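 H69AR cells (doxorubicin-selected small cell lung cancer, RPMI-1640/20% FBS), about 60,000 per well, preincubated 15 min with compound (100 nM–100 µM added solutions, in unsupplemented medium), then daunorubicin (30 µM solution added); steady state after 180 min, 37 °C, 5% CO2. Cells resuspended; flow cytometry, 488 nm excitation, FL3 (≥670 nm). Reference inhibitor 75 at 10 µM = 100%; Imax relative to it.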

[5] = target: T3, Broad substrate specificity ATP-binding cassette transporter ABCG2 (Homo sapiens, UniProt Q9UNQ0); assay: Inhibition of BCRP (unknown origin) expressed in dog MDCK-II cells using pheophorbide A as substrate preincubated for 20 mins followed by substrate addition and measured after 120 mins by flow cytometry analysis; assay type: cell-based
T3 sequence (Q9UNQ0 whole entry): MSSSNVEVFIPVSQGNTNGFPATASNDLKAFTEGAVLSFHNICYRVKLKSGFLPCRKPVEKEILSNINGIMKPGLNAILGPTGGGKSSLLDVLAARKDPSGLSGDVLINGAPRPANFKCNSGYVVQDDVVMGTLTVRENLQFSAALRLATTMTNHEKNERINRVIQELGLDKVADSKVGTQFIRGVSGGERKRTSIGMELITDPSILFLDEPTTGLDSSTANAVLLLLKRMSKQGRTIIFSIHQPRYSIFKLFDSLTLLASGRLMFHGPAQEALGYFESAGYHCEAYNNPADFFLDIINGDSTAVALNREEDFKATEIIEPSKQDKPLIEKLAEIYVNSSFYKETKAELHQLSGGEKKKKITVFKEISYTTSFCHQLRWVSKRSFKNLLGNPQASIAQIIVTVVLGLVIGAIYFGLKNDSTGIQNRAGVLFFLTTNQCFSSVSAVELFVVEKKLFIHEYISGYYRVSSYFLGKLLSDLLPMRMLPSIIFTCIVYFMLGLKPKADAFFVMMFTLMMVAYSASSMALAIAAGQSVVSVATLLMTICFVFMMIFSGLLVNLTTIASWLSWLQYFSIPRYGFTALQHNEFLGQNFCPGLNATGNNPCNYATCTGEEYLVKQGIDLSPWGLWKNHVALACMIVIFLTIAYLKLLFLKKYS
Summary of the method: (§3)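 MDCK II cells transfected with human wild-type BCRP cDNA C-terminally fused to GFP, grown in DMEM/10% FBS. About 45,000 cells per well preincubated 20 min at 37 °C, 5% CO2 with compound (100 nM–100 µM added solutions), then pheophorbide A (5 µM solution added) for 120 min to steady state. Resuspended; flow cytometry, 488 nm excitation, FL3 (≥670 nm); GFP in FL1. Reference inhibitor 24 at 10 µM = 100%.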

P-gp (ABCB1) [6] = target: T4, P-gp (ABCB1) (Homo sapiens, UniProt P08183); assay: Inhibition of P-gp (unknown origin) at 10 uM incubated for 30 mins by calcein AM analysis relative to control; settings: probe calcein AM; summary of the method: as §1
MRP1 [7] = target: T5, MRP1 (Homo sapiens, UniProt P33527); assay: Inhibition of MRP1 in human NCI-H69AR cells at 10 uM incubated for 180 mins in presence of daunorubicin by flow cytometry analysis relative to control; assay type: cell-based; settings: probe daunorubicin; summary of the method: as §2
BCRP (ABCG2) [8] = target: T6, BCRP (ABCG2) (Homo sapiens, UniProt Q9UNQ0); assay: Inhibition of BCRP (unknown origin) expressed in dog MDCK-II cells at 10 uM using pheophorbide A as substrate preincubated for 20 mins followed by substrate addition and measured after 120 mins by flow cytometry analysis relative to control; assay type: cell-based; settings: probe pheophorbide A; summary of the method: as §3
T6 sequence (Q9UNQ0 whole entry): T3 sequence (Q9UNQ0 whole entry)

P-gp (ABCB1) [9] = target: T4, P-gp (ABCB1); assay: Inhibition of P-gp (unknown origin) expressed in dog MDCK-MDR1cells assessed as maximum inhibition at 10 uM by calcein AM accumulation assay relative to control; assay type: cell-based; settings: MDCK-MDR1 cells, probe calcein AM
MRP1 [10] = target: T5, MRP1; assay: Inhibition of MRP1 in human NCI-H69AR cells assessed as maximum inhibition at 10 uM incubated for 180 mins in presence of daunorubicin by flow cytometry analysis relative to control; assay type: cell-based; settings: probe daunorubicin; summary of the method: as §2
[11] = target: T3, Broad substrate specificity ATP-binding cassette transporter ABCG2; assay: Inhibition of BCRP (unknown origin) expressed in MDCK cells assessed as increase in Hoechst 33342 accumulation incubated for 30 mins by Hoechst 33342 dye based fluorescence assay; assay type: cell-based
[12] = target: T1, Multidrug resistance-associated protein 1; assay: Inhibition of human MRP1 expressed in human MDR cells measured for 2 hrs; assay type: cell-based
[13] = target: T3, Broad substrate specificity ATP-binding cassette transporter ABCG2; assay: Inhibition of BCRP (unknown origin)
Summary of the method: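 Pheophorbide A accumulation in MDCK II cells transfected with human wild-type BCRP cDNA C-terminally linked to GFP, ~45,000 cells/well. Compound (100 nM–100 µM) preincubated 20 min at 37 °C, 5% CO2. Pheophorbide A stock 5 µM added, then 120 min to steady state. Flow cytometry read-out: FL3 (≥670 nm, 488 nm excitation).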

[14] = target: T1, Multidrug resistance-associated protein 1; assay: Inhibition of MRP1 (unknown origin) measured for 2 hrs
P-gp (ABCB1) [15] = target: T4, P-gp (ABCB1); assay: Inhibition of P-gp (unknown origin) expressed in dog MDCK-MDR1cells assessed as maximum inhibition by calcein AM accumulation assay relative to control; assay type: cell-based; settings: MDCK-MDR1 cells, probe calcein AM, read-out: Imax
MRP1 [16] = target: T5, MRP1; assay: Inhibition of MRP1 in human NCI-H69AR cells assessed as maximum inhibition incubated for 180 mins in presence of daunorubicin by flow cytometry analysis relative to control; assay type: cell-based; settings: probe daunorubicin, read-out: Imax; summary of the method: as §2
BCRP (ABCG2) [17] = target: T6, BCRP (ABCG2); assay: Inhibition of BCRP (unknown origin) expressed in dog MDCK-II cells assessed as maximum inhibition using pheophorbide A as substrate preincubated for 20 mins followed by substrate addition and measured after 120 mins by flow cytometry analysis relative to control; assay type: cell-based; settings: probe pheophorbide A, time 140 min, read-out: Imax; summary of the method: as §3
[18] = target: T3, Broad substrate specificity ATP-binding cassette transporter ABCG2; assay: Inhibition of BCRP (unknown origin) expressed in MDCK cells assessed as increase in Hoechst 33342 accumulation incubated for 60 mins by Hoechst 33342 dye based fluorescence assay; assay type: cell-based
[19] = Inhibition of cell growth in SN-38 resistant dog MDCK-II-BCRP cells expressing BCRP measured for 72 hrs by MTT assay; assay type: functional; settings: Canis lupus familiaris
Summary of the method: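 Reversal assay: resistant lines (A2780/ADR, H69AR, MDCK II BCRP) and parental lines seeded as for MTT assay with modulator solutions of 1, 10 and 100 µM added (final 0.1, 1, 10 µM) and daunorubicin (P-gp, MRP1) or SN-38 (BCRP) at final 10 nM–10 µM. 72 h, MTT read-out; GI50 by variable-slope fit. Resistance factor = resistant/sensitive GI50; potentiation factor = GI50 without/with modulator.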

[20] = Inhibition of SN-38 sensitive dog MDCK-II-BCRP cells expressing BCRP measured for 72 hrs by MTT assay; assay type: functional; settings: Canis lupus familiaris

T2 sequence (P08183 whole entry): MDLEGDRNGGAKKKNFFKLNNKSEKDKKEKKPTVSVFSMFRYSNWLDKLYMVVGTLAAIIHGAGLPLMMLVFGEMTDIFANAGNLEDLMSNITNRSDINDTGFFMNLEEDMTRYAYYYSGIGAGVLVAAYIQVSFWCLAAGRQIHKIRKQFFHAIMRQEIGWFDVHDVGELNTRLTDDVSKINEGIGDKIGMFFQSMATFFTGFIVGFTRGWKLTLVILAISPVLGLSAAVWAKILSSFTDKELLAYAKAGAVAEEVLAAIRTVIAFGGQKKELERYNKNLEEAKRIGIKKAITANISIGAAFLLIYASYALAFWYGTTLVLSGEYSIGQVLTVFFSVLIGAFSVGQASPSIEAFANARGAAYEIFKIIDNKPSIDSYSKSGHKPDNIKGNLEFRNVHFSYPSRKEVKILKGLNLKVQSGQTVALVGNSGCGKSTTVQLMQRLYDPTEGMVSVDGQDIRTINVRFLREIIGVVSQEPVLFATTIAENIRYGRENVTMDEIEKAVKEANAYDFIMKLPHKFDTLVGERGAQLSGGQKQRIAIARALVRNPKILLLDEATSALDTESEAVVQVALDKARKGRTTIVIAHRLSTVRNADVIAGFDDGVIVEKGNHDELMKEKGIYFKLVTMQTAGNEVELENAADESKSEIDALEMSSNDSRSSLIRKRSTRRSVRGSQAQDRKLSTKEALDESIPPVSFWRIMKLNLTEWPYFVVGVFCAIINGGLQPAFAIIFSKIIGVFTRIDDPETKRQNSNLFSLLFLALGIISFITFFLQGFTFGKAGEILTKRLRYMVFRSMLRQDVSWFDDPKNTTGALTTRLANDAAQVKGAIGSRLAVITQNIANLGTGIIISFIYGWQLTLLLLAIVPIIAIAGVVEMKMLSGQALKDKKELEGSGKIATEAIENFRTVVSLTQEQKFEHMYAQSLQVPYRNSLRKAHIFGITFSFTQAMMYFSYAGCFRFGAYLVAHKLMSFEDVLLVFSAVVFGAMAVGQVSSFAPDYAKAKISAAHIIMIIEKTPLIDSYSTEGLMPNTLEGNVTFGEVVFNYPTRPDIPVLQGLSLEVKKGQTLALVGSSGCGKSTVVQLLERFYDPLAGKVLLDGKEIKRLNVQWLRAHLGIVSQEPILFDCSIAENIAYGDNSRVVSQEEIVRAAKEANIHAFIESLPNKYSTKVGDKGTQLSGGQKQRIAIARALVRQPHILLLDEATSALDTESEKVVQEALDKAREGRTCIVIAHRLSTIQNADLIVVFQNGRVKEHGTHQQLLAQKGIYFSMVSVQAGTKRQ
T4 sequence (P08183 whole entry): as above
T1 sequence (P33527 whole entry): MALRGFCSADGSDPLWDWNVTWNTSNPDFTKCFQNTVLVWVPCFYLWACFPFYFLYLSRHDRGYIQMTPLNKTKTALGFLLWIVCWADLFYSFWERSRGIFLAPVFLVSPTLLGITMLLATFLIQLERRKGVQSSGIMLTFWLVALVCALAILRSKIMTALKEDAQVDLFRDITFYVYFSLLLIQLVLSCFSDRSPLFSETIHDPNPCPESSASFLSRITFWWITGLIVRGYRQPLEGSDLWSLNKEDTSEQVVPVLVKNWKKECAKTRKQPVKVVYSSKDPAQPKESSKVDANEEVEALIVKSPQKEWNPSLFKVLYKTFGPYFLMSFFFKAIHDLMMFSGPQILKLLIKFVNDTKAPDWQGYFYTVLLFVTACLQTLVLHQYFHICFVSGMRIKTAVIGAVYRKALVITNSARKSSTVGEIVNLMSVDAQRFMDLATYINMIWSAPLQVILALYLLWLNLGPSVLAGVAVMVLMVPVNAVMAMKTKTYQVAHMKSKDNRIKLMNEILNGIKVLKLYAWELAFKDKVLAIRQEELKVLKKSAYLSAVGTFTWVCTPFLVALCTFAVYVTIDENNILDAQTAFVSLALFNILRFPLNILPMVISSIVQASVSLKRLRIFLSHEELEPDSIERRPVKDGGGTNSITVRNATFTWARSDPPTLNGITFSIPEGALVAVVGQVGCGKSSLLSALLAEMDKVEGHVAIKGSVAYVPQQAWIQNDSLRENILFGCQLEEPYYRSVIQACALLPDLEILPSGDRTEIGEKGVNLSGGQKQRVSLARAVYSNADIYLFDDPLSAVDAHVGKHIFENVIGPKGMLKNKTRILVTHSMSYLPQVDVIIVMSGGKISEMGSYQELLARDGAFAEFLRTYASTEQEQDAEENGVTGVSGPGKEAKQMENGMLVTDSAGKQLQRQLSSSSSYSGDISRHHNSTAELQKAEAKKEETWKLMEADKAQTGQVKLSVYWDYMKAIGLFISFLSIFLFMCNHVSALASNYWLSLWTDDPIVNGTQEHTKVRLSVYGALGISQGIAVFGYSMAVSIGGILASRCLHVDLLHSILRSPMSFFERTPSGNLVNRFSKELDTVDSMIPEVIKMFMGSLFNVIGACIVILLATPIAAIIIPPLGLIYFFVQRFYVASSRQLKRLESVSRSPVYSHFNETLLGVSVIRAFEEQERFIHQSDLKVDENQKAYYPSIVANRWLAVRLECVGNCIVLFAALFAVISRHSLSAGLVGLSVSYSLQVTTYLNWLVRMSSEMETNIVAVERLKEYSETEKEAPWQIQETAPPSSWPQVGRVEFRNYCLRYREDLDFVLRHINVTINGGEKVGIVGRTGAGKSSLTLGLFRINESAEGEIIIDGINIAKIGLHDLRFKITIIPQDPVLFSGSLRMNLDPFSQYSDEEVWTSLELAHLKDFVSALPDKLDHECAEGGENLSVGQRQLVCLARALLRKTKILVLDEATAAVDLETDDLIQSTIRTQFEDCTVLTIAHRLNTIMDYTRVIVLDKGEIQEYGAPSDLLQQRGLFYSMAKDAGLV
T5 sequence (P33527 whole entry): as above

Row | Structure (SMILES) | IC50 [3] | IC50 [4] | IC50 [5] | inhibition at 0.5 h, 10 µM (P-gp (ABCB1) [6]) | inhibition at 3 h, 10 µM (MRP1 [7]) | inhibition at 2 h, 10 µM (BCRP (ABCG2) [8]) | inhibition at 10 µM (P-gp (ABCB1) [9]) | inhibition at 3 h, 10 µM (MRP1 [10]) | also measured
1 | COc1cc(N(C)C(=O)Cc2cccc(-n3c(=O)c4c(C)onc4c4c(Cl)cccc43)c2)cc(OC)c1OC |  |  |  |  |  |  |  |  | IC50 [1]: 0.32 µM; IC50 [2]: 1.33 µM
2 | c1ccc(CN2CCN(c3ncnc4c3[nH]c3ccccc34)CC2)cc1 | 9.49 µM | 0.363 µM | 6.08 µM | > 25% | > 25% | > 25% | 30% | 60% | 
3 | COc1ccc(Nc2nc(-c3ccccc3)nc3ccccc23)cc1OC |  |  |  |  |  |  |  |  | IC50 [11]: 1.19 µM
4 | N#Cc1c2n(c3c(N4CCN(CCc5ccc(F)c(F)c5)CC4)nc(-c4ccncc4)nc13)CCCC2 |  |  |  |  |  |  |  |  | IC50 [2]: 0.105 µM; IC50 [12]: 1.31 µM
5 | N#Cc1c2n(c3c(N4CCN(CCc5c[nH]c6ccccc56)CC4)ncnc13)CCCC2 | 5.62 µM | 0.344 µM | 3.41 µM | > 25% | 25% | > 25% |  |  | IC50 [13]: 3.41 µM
6 | COc1cc2c(cc1OC)CN(CCn1c(-c3ccc(N(C)C)cc3)nc3ccc([N+](=O)[O-])cc3c1=O)CC2 |  |  |  |  |  |  |  |  | IC50 [2]: 0.6 µM; IC50 [14]: 0.4 µM
7 | N#Cc1c2n(c3c(N4CCN(Cc5ccc6c(c5)OCO6)CC4)ncnc13)CCCC2 | 13.9 µM | 0.322 µM | 14.6 µM | > 25% | > 25% | > 25% |  |  | 
8 | COc1ccccc1-n1cc(C#N)c2ncnc(N3CCN(Cc4ccccc4)CC3)c21 | 19.1 µM | 0.327 µM | 37.9 µM | > 25% | > 25% | > 25% |  |  | 
9 | N#Cc1c2n(c3c(N4CCN(Cc5ccc6c(c5)OCO6)CC4)ncnc13)CCCCC2 | 5.71 µM | 1.02 µM | 23.7 µM | > 25% | > 25% | > 25% |  |  | 
10 | N#Cc1cn(CCc2ccccc2)c2c(N3CCN(CCc4c[nH]c5ccccc45)CC3)ncnc12 | 1.64 µM | 0.524 µM | 1.39 µM | > 25% | > 25% | > 25% |  |  | 
11 | c1ccc(CCN2CCN(c3ncnc4c3[nH]c3ccccc34)CC2)nc1 | 10.7 µM | 0.345 µM | 11.6 µM | > 25% | > 25% | > 25% | 30% | 60% | 
12 | COc1ccc(C(=O)/C=C/c2ccc(OC)c(OC)c2)c(OC(=O)c2ccccc2OC)c1 |  |  |  |  |  |  |  |  | IC50 [2]: 2.16 µM
13 | c1ccc(CCN2CCN(c3ncnc4c3[nH]c3ccccc34)CC2)cc1 | 1.11 µM | 0.405 µM | 0.839 µM | > 25% | > 25% | > 25% |  | 60% | Emax (P-gp (ABCB1) [15]): 26%; Emax at 3 h (MRP1 [16]): 61%; Emax at 2 h (BCRP (ABCG2) [17]): 28%
14 | O=C(c1ccco1)N1CCN(c2ncnc3c2[nH]c2ccccc23)CC1 |  | 0.169 µM | 6.06 µM | > 25% | > 25% | > 25% | 30% | 60% | 
15 | c1ccc(N2CCN(c3ncnc4c3[nH]c3ccccc34)CC2)nc1 | 5 µM | 0.495 µM | 1.81 µM | > 25% | > 25% | > 25% | 30% |  | 
16 | N#Cc1cn(Cc2ccccc2)c2c(NCCCc3ccccc3)ncnc12 |  |  |  |  |  |  |  |  | IC50 [1]: 0.79 µM; IC50 [2]: 14 µM; IC50 [13]: 20.4 µM
17 | c1ccc2c(c1)[nH]c1c(N3CCN(Cc4ccc5c(c4)OCO5)CC3)ncnc12 | 3.92 µM | 0.717 µM | 7.93 µM | > 25% | > 25% | > 25% | 30% | 60% | 
18 | c1ccc2c(CCN3CCN(c4ncnc5c4[nH]c4ccccc45)CC3)c[nH]c2c1 | 3.5 µM | 0.921 µM | 6.21 µM | > 25% | > 25% | > 25% | 30% | 60% | 
19 | c1ccc(C(c2ccccc2)N2CCN(c3ncnc4c3[nH]c3ccccc34)CC2)cc1 | 2.33 µM | 0.409 µM | 1.38 µM | > 25% | > 25% | > 25% | 30% | 60% | 
20 | COc1ccc(/C=C/C(=O)c2ccccc2NC(=O)c2cnc3ccccc3c2)cc1OC |  |  |  |  |  |  |  |  | IC50 [2]: 0.494 µM; IC50 [18]: 0.573 µM
21 | c1ccc(N2CCN(c3ncnc4c3[nH]c3ccccc34)CC2)cc1 |  | 0.146 µM | 1.1 µM | > 25% | > 25% | > 25% | 30% | 60% | 
22 | CCc1c2c(nc3ccc(O)cc13)-c1cc3c(c(=O)n1C2)COC(=O)[C@]3(O)CC [7-ETHYL-10-HYDROXYCAMPTOTHECIN] |  |  |  |  |  |  |  |  | GI50 [19]: 1.71 µM; GI50 [20]: 0.086 µM
